From PMC3223964 (ACS chemical neuroscience, 2011)
“And” between values parts separate entries of the source, which are not always exact repeats. Equal entries are not always repeated.

Tests used:
KCNQ5 = KCNQ5 (Homo sapiens, UniProt Q9NR82); assay: Tl+ flux assay, KCNQ5; type: cell-based
[1] = Snapshot in vivo PK study, plasma and brain levels after IP administration; details: 10 mg/kg
hERG = hERG (Homo sapiens, UniProt Q12809); assay: IonWorks automated electrophysiology, hERG; type: cell-based
[2] = test system: 68 GPCRs, ion channels and transporters; assay: Ricerca Lead Profiling Screen; type: binding; details: 10 μM
KCNQ4 [3] = target: T1, KCNQ4 (Homo sapiens, UniProt P56696); assay: Tl+ flux assay, KCNQ4; type: cell-based; details: versus KCNQ2, Tl+ flux assay
CYP2C9 = CYP2C9 (Homo sapiens, UniProt P11712); assay: CYP450 inhibition, CYP2C9; type: in vitro ADME
CYP1A2 = target: T2, CYP1A2 (Homo sapiens, UniProt P05177); assay: CYP450 inhibition, CYP1A2; type: in vitro ADME
T2 sequence (P05177 1-516): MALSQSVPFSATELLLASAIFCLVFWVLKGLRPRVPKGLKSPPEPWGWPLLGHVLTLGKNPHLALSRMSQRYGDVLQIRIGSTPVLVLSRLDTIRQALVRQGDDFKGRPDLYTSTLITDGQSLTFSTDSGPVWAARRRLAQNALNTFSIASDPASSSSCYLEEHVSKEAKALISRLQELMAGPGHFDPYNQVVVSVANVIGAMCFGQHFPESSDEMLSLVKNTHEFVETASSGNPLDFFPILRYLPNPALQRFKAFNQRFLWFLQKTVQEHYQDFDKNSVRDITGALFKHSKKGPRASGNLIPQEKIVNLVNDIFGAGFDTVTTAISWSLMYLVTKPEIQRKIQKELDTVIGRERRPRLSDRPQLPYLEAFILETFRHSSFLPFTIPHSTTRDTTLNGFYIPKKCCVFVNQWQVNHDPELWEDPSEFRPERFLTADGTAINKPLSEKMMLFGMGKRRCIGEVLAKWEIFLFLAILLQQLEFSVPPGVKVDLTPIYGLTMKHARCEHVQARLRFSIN

Kir2.1 = target: T3, Kir2.1 (Homo sapiens, UniProt P63252); assay: Tl+ flux assay, Kir2.1; type: cell-based
T3 sequence (P63252 1-427): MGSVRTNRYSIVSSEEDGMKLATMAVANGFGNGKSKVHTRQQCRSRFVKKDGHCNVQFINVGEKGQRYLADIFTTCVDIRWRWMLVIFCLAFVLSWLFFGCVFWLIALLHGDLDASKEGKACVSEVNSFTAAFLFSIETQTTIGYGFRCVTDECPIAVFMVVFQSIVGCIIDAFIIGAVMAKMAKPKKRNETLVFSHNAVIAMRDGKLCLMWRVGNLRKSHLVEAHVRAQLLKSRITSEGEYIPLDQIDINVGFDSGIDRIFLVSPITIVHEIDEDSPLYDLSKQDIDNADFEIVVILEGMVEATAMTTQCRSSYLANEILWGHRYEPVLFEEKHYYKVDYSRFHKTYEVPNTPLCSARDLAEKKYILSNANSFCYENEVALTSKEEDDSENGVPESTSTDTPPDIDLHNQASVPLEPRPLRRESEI

KCNQ2 channels [4] = target: T4, KCNQ2 channels (Homo sapiens, UniProt O43526); assay: IonWorks automated electrophysiology; type: cell-based; details: IW EC50, KCNQ2 (enhancement of KCNQ2 currents), -10 mV step potential
Method in brief: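 Perforated-patch population clamp (IonWorks Quattro) on CHO cells stably expressing KCNQ2. Cells were freshly detached and seeded at 7000 cells/well in HEPES/glucose saline at pH 7.4, then perforated with 50 μg/mL amphotericin B in KCl/K-gluconate internal solution at pH 7.2. Steady-state current at the end of a 2000 ms depolarizing step was read before and after 3 min compound, as % change per well. Dosing was 8 points, 3-fold from 30 μM, in quadruplicate. Conductance was current divided by driving force; ΔV1/2 came from the same cells.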

CYP3A4 = CYP3A4 (Homo sapiens, UniProt P08684); assay: CYP450 inhibition, CYP3A4; type: in vitro ADME
KCNQ2/KCNQ3 = KCNQ2/KCNQ3 (Homo sapiens, UniProt O43525+O43526); assay: IonWorks automated electrophysiology, KCNQ2/KCNQ3; type: cell-based
Method in brief: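 KCNQ2/KCNQ3-expressing cells on IonWorks population patch clamp, perforated with 50 μg/mL amphotericin B, extracellular pH 7.4 and internal pH 7.2. The KCNQ2 voltage protocol was used: a 2000 ms depolarizing step, with steady-state current read at step end before and 3 min after compound. Wells needed >100 pA current and >30 MΩ seal. Dosing was 8 points, 3-fold from 30 μM, in quadruplicate.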

KCNQ4 [5] = target: T1, KCNQ4; assay: IonWorks automated electrophysiology, KCNQ4; type: cell-based; details: versus KCNQ2, IonWorks
KCNQ2 channels [6] = target: T4, KCNQ2 channels; assay: Thallium-based fluorescence; type: cell-based; details: 10-point CRC
Method in brief: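 Thallium influx read with FluxOR dye. Cells were plated at 6500/well on poly-D-lysine, cultured overnight at 37 °C and 5% CO2, and dye-loaded 90 min at room temperature in the dark. Assay buffer was HBSS with 5.8 mM K+, with 20 min compound preincubation. Stimulus brought final K+ to 15.8 mM and Tl+ to 5 mM. Reading was at 1 Hz for 10 s baseline plus 110 s; ΔF/F0 over 120 s was normalized to activator and buffer controls.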

KCNQ1 [7] = target: T5, KCNQ1 (Homo sapiens, UniProt P51787); assay: Tl+ flux assay, KCNQ1; type: cell-based
KCNQ1/KCNE1 [8] = target: T6, KCNQ1/KCNE1 (Homo sapiens, UniProt P51787); assay: Tl+ flux assay, KCNQ1/E1; type: cell-based
CYP2D6 = CYP2D6 (Homo sapiens, UniProt P10635); assay: CYP450 inhibition, CYP2D6; type: in vitro ADME
KCNQ1/KCNE1 [9] = target: T6, KCNQ1/KCNE1; assay: IonWorks automated electrophysiology, KCNQ1/KCNE1; type: cell-based
Method in brief: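 KCNQ1/KCNE1 cells in IonWorks perforated patch (50 μg/mL amphotericin B) at pH 7.4 extracellular. The protocol was a 3000 ms depolarizing step to +40 mV, then a 500 ms hyperpolarizing step. Steady-state current at +40 mV was read before and after 3 min compound exposure. Concentration-response was 8 points, 3-fold from 30 μM, in quadruplicate; sampling was 0.625 kHz.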

KCNQ3 = KCNQ3 (Homo sapiens, UniProt O43525); assay: Tl+ flux assay, KCNQ3; type: cell-based
KCNQ1 [10] = target: T5, KCNQ1; assay: IonWorks automated electrophysiology, KCNQ1; type: cell-based
Method in brief: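 KCNQ1 cells in IonWorks perforated-patch mode (50 μg/mL amphotericin B), with extracellular saline at pH 7.4. Cells were depolarized to +40 mV from the holding potential, and current was measured during the +40 mV step before and 3 min after compound. No liquid junction correction was applied; sampling was 0.625 kHz. EC50 came from 8-point, 3-fold dilutions from 30 μM, in quadruplicate.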

Chain of hERG (Q12809 whole entry): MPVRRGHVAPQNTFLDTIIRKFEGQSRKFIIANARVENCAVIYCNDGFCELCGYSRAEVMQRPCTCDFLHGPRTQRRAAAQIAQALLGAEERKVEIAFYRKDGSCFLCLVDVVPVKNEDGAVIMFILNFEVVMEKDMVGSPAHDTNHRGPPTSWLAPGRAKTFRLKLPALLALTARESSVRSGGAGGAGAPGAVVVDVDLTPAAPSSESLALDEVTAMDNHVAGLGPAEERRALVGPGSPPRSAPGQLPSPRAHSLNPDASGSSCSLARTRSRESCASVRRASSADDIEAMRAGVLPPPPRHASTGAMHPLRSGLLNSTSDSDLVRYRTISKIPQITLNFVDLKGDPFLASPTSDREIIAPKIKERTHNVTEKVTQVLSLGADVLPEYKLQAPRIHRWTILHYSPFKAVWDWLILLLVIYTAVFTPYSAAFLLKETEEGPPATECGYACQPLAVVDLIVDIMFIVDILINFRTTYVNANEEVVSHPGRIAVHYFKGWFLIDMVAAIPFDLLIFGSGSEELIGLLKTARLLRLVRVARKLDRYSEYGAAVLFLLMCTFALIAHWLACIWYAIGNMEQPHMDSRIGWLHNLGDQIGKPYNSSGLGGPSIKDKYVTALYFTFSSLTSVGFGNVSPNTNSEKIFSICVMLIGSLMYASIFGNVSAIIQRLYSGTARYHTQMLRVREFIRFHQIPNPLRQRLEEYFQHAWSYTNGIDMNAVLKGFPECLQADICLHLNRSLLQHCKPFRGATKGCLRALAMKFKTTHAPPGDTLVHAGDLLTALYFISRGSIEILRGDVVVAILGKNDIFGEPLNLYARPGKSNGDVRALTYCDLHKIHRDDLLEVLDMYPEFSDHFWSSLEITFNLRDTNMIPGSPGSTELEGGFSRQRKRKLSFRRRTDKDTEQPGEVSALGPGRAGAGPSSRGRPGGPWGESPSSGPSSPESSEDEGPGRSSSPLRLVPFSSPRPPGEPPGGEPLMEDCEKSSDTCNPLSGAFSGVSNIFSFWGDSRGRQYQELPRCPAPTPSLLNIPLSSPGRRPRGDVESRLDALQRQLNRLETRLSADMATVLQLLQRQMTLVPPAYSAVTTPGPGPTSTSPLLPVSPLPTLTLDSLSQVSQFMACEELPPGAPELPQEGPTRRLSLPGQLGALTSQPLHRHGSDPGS
Chain of CYP3A4 (P08684 whole entry): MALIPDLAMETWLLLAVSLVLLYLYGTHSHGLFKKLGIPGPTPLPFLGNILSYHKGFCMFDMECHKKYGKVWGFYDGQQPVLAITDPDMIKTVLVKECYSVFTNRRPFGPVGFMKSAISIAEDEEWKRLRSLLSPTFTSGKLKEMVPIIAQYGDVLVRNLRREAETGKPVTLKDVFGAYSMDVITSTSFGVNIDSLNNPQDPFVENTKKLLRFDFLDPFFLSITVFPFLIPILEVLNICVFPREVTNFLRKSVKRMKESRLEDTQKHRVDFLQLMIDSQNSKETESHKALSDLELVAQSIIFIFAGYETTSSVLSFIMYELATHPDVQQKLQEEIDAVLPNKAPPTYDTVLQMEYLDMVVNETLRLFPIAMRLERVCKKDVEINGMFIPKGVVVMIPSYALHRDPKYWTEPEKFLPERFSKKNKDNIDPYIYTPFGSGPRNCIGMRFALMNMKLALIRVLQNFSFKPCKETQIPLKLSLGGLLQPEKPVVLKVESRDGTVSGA
Chain of CYP2D6 (P10635 whole entry): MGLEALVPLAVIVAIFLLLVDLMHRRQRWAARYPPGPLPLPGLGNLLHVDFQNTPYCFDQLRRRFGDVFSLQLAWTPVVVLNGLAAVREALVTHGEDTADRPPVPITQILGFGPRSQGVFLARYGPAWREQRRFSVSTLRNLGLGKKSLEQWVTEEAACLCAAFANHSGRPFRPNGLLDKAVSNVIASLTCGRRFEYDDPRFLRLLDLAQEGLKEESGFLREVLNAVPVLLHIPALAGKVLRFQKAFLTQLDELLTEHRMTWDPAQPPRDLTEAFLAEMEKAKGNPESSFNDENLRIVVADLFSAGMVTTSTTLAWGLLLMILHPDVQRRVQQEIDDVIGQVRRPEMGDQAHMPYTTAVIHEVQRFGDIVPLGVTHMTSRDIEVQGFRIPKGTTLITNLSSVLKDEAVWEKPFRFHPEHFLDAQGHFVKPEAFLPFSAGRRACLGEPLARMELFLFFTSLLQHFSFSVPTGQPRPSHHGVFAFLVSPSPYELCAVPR
Chain of CYP2C9 (P11712 whole entry): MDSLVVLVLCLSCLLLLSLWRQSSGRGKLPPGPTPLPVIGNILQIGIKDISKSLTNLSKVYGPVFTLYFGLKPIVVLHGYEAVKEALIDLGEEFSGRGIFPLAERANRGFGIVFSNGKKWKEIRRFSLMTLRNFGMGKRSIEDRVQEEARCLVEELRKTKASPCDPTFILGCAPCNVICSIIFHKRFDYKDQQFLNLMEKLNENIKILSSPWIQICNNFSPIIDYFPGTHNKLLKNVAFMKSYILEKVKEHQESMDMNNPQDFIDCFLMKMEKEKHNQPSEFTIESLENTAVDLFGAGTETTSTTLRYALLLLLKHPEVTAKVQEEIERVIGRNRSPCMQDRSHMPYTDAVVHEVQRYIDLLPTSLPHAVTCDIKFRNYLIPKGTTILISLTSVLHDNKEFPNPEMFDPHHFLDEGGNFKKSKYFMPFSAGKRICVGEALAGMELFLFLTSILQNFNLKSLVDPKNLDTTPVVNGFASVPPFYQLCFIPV

EC50 (KCNQ5): > 30 µM
Fold selectivity (Tl+), KCNQ5 (KCNQ5; versus KCNQ2, Tl+ flux assay): >80 fold
concentration at 1 h ([1]; brain): 476 nM
concentration at 1 h ([1]; plasma): 1260 nM
inhibition of radio ligand binding, panel of 68 GPCRs, ion channels and transporters [2]: ≤ 50%
Fold selectivity (Tl+), KCNQ4 (KCNQ4 [3]): 6.7 fold
IC50 (CYP2C9): > 30 µM
IC50 (CYP1A2): > 30 µM
EC50 (Kir2.1): > 10 µM
Fold selectivity (Tl+), Kir2.1 (Kir2.1; versus KCNQ2, Tl+ flux assay): >27 fold
EC50 (KCNQ2 channels [4]): 0.23 µM
IC50 (CYP3A4): > 30 µM
EC50 (KCNQ2/KCNQ3): 0.37 µM
Fold selectivity (IW), KCNQ2/3 (KCNQ2/KCNQ3; versus KCNQ2, IonWorks): 1 fold
Fold selectivity (IW), KCNQ4 (KCNQ4 [5]): 1.4 fold
maximal increase in Tl+ influx, KCNQ2 (KCNQ2 channels [6]): 56%
EC50 (KCNQ2 channels [6]; Tl+ EC50, KCNQ2, fluorescent Tl+ influx assay): 0.359 µM and 0.36 µM
EC50 (KCNQ1 [7]): > 30 µM
EC50 (KCNQ1/KCNE1 [8]): > 30 µM
IC50 (CYP2D6): > 30 µM
EC50 (KCNQ1/KCNE1 [9]): > 30 µM
EC50 (KCNQ3): > 30 µM
Fold selectivity (Tl+), KCNQ3 (KCNQ3; versus KCNQ2, Tl+ flux assay): >80 fold
EC50 (KCNQ1 [10]): > 30 µM
Structure (SMILES): Cc1cc(C)c(NC(=O)C2CC3CCC2C3)c(C)c1 (stereo not drawn) [compound 1, N-Mesitylbicyclo[2.2.1]heptane-2-carboxamide]
EC50 (hERG): > 10 µM
selectivity ratio (hERG; human): > 28
selectivity ratio at 20 min (KCNQ1 [7]): > 80
selectivity ratio at 20 min (KCNQ1/KCNE1 [8]): > 80
selectivity ratio at 3 min (KCNQ1/KCNE1 [9]; pH 7.4): > 80
selectivity ratio at 3 min (KCNQ1 [10]; pH 7.4): > 80
